Screening results (PubChem)
Sampled rows, rich in hits. Any-hit rate of the full collection: about 1.5%.
S100A4 MyoIIA = inhibitors of S100A4-myosin IIA peptide binding, primary screen, biochemical, fluorescence polarization, TAMRA-MyoIIA peptide. Protein S100-A4 (Homo sapiens), P26447. inhibition, % at 10.7 µM. 360,000 compounds, 0.14% hits;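 active = mean inhibition of at least 70% across replicates, with every replicate also reaching that level; inconclusive = mean inhibition reaches 70% but some replicates fall short; inactive = mean inhibition below 70%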
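Material: S100A4 monomer protein / Buffer or medium: 50 mM HEPES pH 7.2, 10 mM CaCl2, 100 mM KCl / Times: 5 min incubation before reading / Benchmarks: neutral control DMSO, positive control TFP / Reagent: labelled myosin peptide probe, 5 nM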
GSIS activator = GLuc luminescence reporter in INS-1E cells, primary screen for activators of glucose-dependent secretion of insulin; 370,000 compounds, 0.61% hits; INS-1E GLuc reporter insulin secretion, 2-3 h; activation, % at 16.6 µM; AID 743287, 2014;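 active = lowest replicate activation of at least 40%, so every replicate reaches that level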
ERAP1 HTS inh = human ERAP1 aminopeptidase inhibitors, primary screen, biochemical, single point, plate reader | Endoplasmic reticulum aminopeptidase 1 (Homo sapiens), Q9NZ08 | recombinant ERAP1, Leu-AMC fluorescence, 60 min | inhibition, % at 10.7 µM | 340,000 compounds, 0.15% hits | AID 652197, 2013;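 active = mean replicate inhibition of at least 30%, or all replicates individually reaching that 30% level; inactive = mean below 30% and not every replicate reaching it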
RAD52 inh = RAD52 DNA annealing inhibitors, primary screen, biochemical, FRET, single point, set 2; DNA repair protein RAD52 homolog (Homo sapiens), P43351; recombinant RAD52 DNA annealing, FRET fluorescence; inhibition, % at 18.7 µM; 360,000 compounds, 0.46% hits; AID 651710, 2012;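 active = every replicate showing at least 50% inhibition; inconclusive = mean inhibition at least 50% but not in every replicate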
AF4-AF9 inh = inhibitors of AF4 peptide binding to AF9, primary screen, biochemical, AlphaScreen, biotin-AF4 peptide, FLAG-AF9, single point; Protein AF-9 (Homo sapiens), P42568; inhibition, % at 10 µM; 350,000 compounds, 0.47% hits;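 active = every replicate reaching a set inhibition limit, whatever the replicate mean, cut at about 25% in these data; inconclusive = mean inhibition reaches that limit but some replicates miss it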
Alpha interfer = AlphaScreen signal interference counter-screen, dose response, artefact control, biochemical, cherry-picked samples, luminescence | shares compounds with AF4-AF9 inh | 530 compounds, 45% hits | AC50, µM (titrated, usually from 12 µM); cut-off not given, nearly all actives have AC50 up to about 14 µM
A number is an active result; i = inactive; ? = inconclusive; nt = no result shown.

SMILES | S100A4 MyoIIA | GSIS activator | ERAP1 HTS inh | RAD52 inh | AF4-AF9 inh | Alpha interfer
OCCNc1ncnc2c1sc1nc(N3CCOCC3)c3c(c12)CCC3 | i | i | i | i | i | nt
Cc1noc(C)c1S(=O)(=O)N1CCCCC1c1cc(C(=O)Nc2cccc3c2CCCC3)no1 (stereo not given) | i | i | i | i | i | nt
Cn1cc(CN2CCC(C(=O)NC(c3ccc(F)cc3)c3ccc4ccccc4n3)CC2)c2ccccc21 (stereo not given) | i | i | i | i | 25 | i
COc1ccc2c3c([nH]c2c1)[C@H](CO)N(C(=O)c1ccncc1)CC31CN(C(=O)C2CCC2)C1 | i | i | i | i | i | nt
COc1ccc(C)c2sc(N(CCN(C)C)C(=O)/C=C/c3cccs3)nc12 | i | i | i | i | i | nt
CC(=Nc1ccc(C)cc1C)c1sc2ccccc2c1O | i | i | nt | i | 32 | i
CO[C@@H]1CN(C)C(=O)c2ccc(NC(C)=O)cc2OC[C@@H](C)NC[C@@H]1C | nt | i | nt | i | i | nt
COc1ccccc1N(C(C)=O)C1=C(Cl)C(=O)c2ccccc2C1=O | i | nt | 61 | i | 28 | 4.4µM
CC(C)n1ncc2c(C(=O)Nc3ccc(S(N)(=O)=O)cc3)cc(C3CC3)nc21 | i | i | i | i | ? | i
CC(C)N1CCN(c2ccc(OCC3COC(Cn4cncn4)(c4ccc(Cl)cc4Cl)O3)cc2)CC1 (stereo not given) | i | i | i | i | i | i
C#CCOCCOCCOCCNc1nc(N2CCN(C(=O)[C@H]([C@@H](C)CC)n3cc(CCCN=C(N)N)nn3)CC2)nc(N2CCN(C(=O)[C@H](CCCCN)n3cc(CCCC)nn3)CC2)n1 | i | nt | i | i | 29 | i
Oc1c(C(c2ccccn2)N2CCCCC2)cc(Cl)c2cccnc12 (stereo not given) | i | i | nt | i | 58 | 8.7µM
COc1ccc(C#Cc2ccc3c(c2)O[C@@H](CN(C)C(=O)Nc2cccc(OC)c2)[C@@H](C)CN([C@@H](C)CO)S3(=O)=O)cc1 | i | i | i | i | i | nt
CN1CCN(C(c2ccc(Cl)cc2)c2cc(Cl)c3cccnc3c2O)CC1 (stereo not given) | i | i | i | i | 85 | 2.2µM
CC(=O)N1C[C@H]2[C@@H](c3ccccc31)[C@H](CO)N2C(=O)CC1CC1 | i | i | i | i | i | nt
CSc1ccccc1NC(=O)CN1CCCCC1C (stereo not given) | i | i | i | i | i | nt
CC(C)[C@H]1COCc2cn(nn2)CC[C@@H](Cc2ccc(Cl)cc2)C(=O)N1 | nt | i | nt | nt | nt | nt
C[C@H]1CN([C@@H](C)CO)C(=O)c2cccc(NS(=O)(=O)c3ccc(Cl)cc3)c2O[C@@H]1CN(C)Cc1ccncc1 | i | i | i | i | i | nt
O=C(CNCc1ccco1)Nc1ccc(N2CCCCCC2)cc1 | i | i | i | i | 29 | i
CCCC(=O)Nc1ccc2c(c1)OC[C@H](C)N(C(=O)c1cnccn1)C[C@H](C)[C@H](OC)CN(C)C2=O | i | i | i | i | i | nt
COc1cc(O)c(C(CCN2CCN(c3ccccc3)CC2)c2ccc(N(C)C)cc2)c(OC)c1 (stereo not given) | i | nt | i | i | 50 | i
CCN(CC)CCCNc1ccc2ncn3c4ccc(O)cc4c(=O)c1c23 | i | i | 33 | i | i | i
C[C@H](CO)N1C[C@H](C)[C@@H](CN(C)Cc2ccc(C(=O)Nc3ccccc3N)cc2)Oc2ccc(NC(=O)Cc3ccccc3)cc2CC1=O | i | i | i | i | i | nt
CCN(CC)c1ccc(CNc2ccc3c(c2)ncn3C(C)(C)C)cc1 | i | i | i | i | 41 | 9µM
CN1CCN(C(c2ccc(C(F)(F)F)cc2)c2cc(Cl)c3cccnc3c2O)CC1 (stereo not given) | i | i | i | i | 81 | 2.1µM
Cn1cnc(S(=O)(=O)N2CC[C@@H]3[C@H]2c2cc(C4=CCCCC4)ccc2N[C@@H]3CO)c1 | nt | i | nt | nt | nt | nt
